# Laboratory results: ChEMBL document CHEMBL2417491, “Design, synthesis and biological evaluation of aryl pyrimidine derivatives as potential leishmanicidal agents” (Bioorg Med Chem Lett, 2013)
# Calls of active or inactive are those of the source. No cut-off for these calls is given here.
# Legend:
# Leishmania donovani [1] = experiment: Antileishmanial activity against Leishmania donovani infected in golden hamster assessed as inhibition of parasite multiplication at 50 mg/kg, ip for 5 days measured after 7 days by Giemsa staining-based assay; format: functional; conditions: for inhibition in vivo at 50 mg/kg: route intraperitoneal
# How it was run: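 Hamsters infected with L. donovani received test compounds at 50 mg/kg/day ip for 5 days, starting after the infection was established. Parasite burden was determined by Giemsa staining. Efficacy was expressed as percent inhibition, comparing treated animals, untreated animals and the initial count in treated animals.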
# Leishmania donovani [2] = experiment: Antileishmanial activity against Leishmania donovani amastigotes infected in mouse J774A1 cells after 72 hrs by luciferase reporter gene assay; format: functional, organism-based; conditions: J774.A1, 72 h
# How it was run: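 Macrophage cells were seeded at 4 × 10³ per well, held 24 h in a CO₂ incubator, and then infected with 4 × 10⁴ promastigotes, which transform into intracellular amastigotes. Compounds were added at 0.62–40 and incubated 72 h. Read-out was luminescence after Steady-Glo addition, with inhibition derived against untreated controls. IC₅₀ is the mean of two independent experiments.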
# [3] = Cytotoxicity against African green monkey Vero cells after 72 hrs by MTT assay; format: cell-based; conditions: chlorocebus sabaeus
# How it was run: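 Monkey kidney Vero cells were exposed to compounds for 72 h. Viable cells were detected with MTT, and CC₅₀ was estimated by the Huber & Koella method. Values are the mean of two independent experiments.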
# Syrian golden hamster = experiment: Toxicity in golden hamster at 50 mg/kg, ip; format: organism-based, Mesocricetus auratus; parameters: dose 50 mg/kg, route intraperitoneal; conditions: in vivo
# [4] = (§1) Selectivity index, ratio of CC50 for African green monkey Vero cells to IC50 for Leishmania donovani amastigotes; format: functional
# How it was run: (§2)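 Calculated as CC₅₀ on Vero cells divided by IC₅₀ on L. donovani intramacrophage amastigotes. Both values come from 72 h assays: MTT for Vero cells and a luciferase reporter for amastigotes.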
# Leishmania donovani [5] = experiment: Antileishmanial activity against Leishmania donovani infected in golden hamster assessed as inhibition of parasite multiplication at 40 mg/kg, ip for 5 days measured after 7 days by Giemsa staining-based assay; format: functional, organism-based; parameters: dose 40 mg/kg
# How it was run: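 Reference-drug arm in the L. donovani-infected hamster model, dosed at 40 mg/kg ip daily for 5 days. After the infection was established, parasite burden was assessed by Giemsa staining. Percent inhibition came from comparing treated with untreated animals and with the initial count in treated animals.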
# Vero = experiment: as §1; format: functional; how it was run: as §2
# [6] = Cytotoxicity against mouse J774A1 cells after 72 hrs; format: cell-based; conditions: j774.a1, 72 h
# Leishmania donovani [7] = experiment: Antileishmanial activity against Leishmania donovani infected in golden hamster assessed as inhibition of parasite multiplication at 30 mg/kg, po for 5 days measured after 7 days by Giemsa staining-based assay; format: functional
compound,measurement,setting,value
COc1ccc(Nc2cc(/C=C/c3ccc(OCc4ccccc4)cc3)nc(N)n2)cc1,inhibition in vivo at 50 mg/kg,Leishmania donovani [1],78.1%
same,IC50,Leishmania donovani [2],0.5 µM
same,CC50 at 72 h,[3],57.8 µM
same,Activity,Syrian golden hamster,Non-toxic
same,Ratio CC50/IC50,[4],116
COc1cc(/C=C/c2cc(SC)nc(N)n2)cc(OC)c1OC,inhibition,Leishmania donovani [1],inactive
same,IC50,Leishmania donovani [2],> 40 µM
same,Activity,Syrian golden hamster,Non-toxic
COc1ccc(/C=C/c2cc(SC)nc(N)n2)cc1,inhibition in vivo at 50 mg/kg,Leishmania donovani [1],54.4%
same,IC50,Leishmania donovani [2],9.1 µM
same,CC50 at 72 h,[3],250 µM
same,Activity,Syrian golden hamster,Non-toxic
same,Ratio CC50/IC50,[4],27
COc1cc(/C=C/c2cc(SC)nc(N)n2)ccc1O,Activity,Syrian golden hamster,Non-toxic
CSc1cc(/C=C/c2ccc(OC3CCCCO3)cc2)nc(N)n1 (stereo not given),inhibition in vivo at 50 mg/kg,Leishmania donovani [1],54.4%
same,IC50,Leishmania donovani [2],3.6 µM
same,CC50 at 72 h,[3],122 µM
same,Activity,Syrian golden hamster,Non-toxic
same,Ratio CC50/IC50,[4],34
COc1ccc(/C=C/c2cc(SC)nc(N)n2)cc1OC,inhibition in vivo at 50 mg/kg,Leishmania donovani [1],47.1%
same,IC50,Leishmania donovani [2],2 µM
same,CC50 at 72 h,[3],125 µM
same,Activity,Syrian golden hamster,Non-toxic
same,Ratio CC50/IC50,[4],62
Sodium stibogluconate,inhibition,Leishmania donovani [5],88.5%
same,Ratio CC50/IC50,Vero,> 7
CCOc1cc(/C=C/c2cc(SC)nc(N)n2)ccc1OC1CCCCO1 (stereo not given),inhibition in vivo at 50 mg/kg,Leishmania donovani [1],33.5%
same,IC50,Leishmania donovani [2],12.9 µM
same,CC50 at 72 h,[3],248 µM
same,Activity,Syrian golden hamster,Non-toxic
same,Ratio CC50/IC50,[4],19
COc1ccc(Nc2cc(/C=C/c3ccc(OC4CCCCO4)cc3)nc(N)n2)cc1 (stereo not given),inhibition in vivo at 50 mg/kg,Leishmania donovani [1],78.2%
same,IC50,Leishmania donovani [2],2.7 µM
same,CC50 at 72 h,[3],345 µM
same,Activity,Syrian golden hamster,Non-toxic
same,Ratio CC50/IC50,[4],128
CSc1cc(/C=C/c2ccc(OCc3ccccc3)cc2)nc(N)n1,inhibition in vivo at 50 mg/kg,Leishmania donovani [1],88.4%
same,Activity,[6],Non-toxic
same,IC50,Leishmania donovani [2],2 µM
same,CC50 at 72 h,[3],376 µM
same,Activity,Syrian golden hamster,Non-toxic
same,Ratio CC50/IC50,[4],188
CCCCCCCCCCCCCCCCOP(=O)([O-])OCC[N+](C)(C)C [MILTEFOSINE],inhibition in vivo at 30 mg/kg,Leishmania donovani [7],98.1%
same,Ratio CC50/IC50,[4],4
CSc1cc(/C=C/c2ccc(OS(=O)(=O)[O-])cc2)nc(N)n1.[Na+],inhibition in vivo at 50 mg/kg,Leishmania donovani [1],55.1%
same,IC50,Leishmania donovani [2],6.3 µM
same,CC50 at 72 h,[3],301 µM
same,Activity,Syrian golden hamster,Non-toxic
same,Ratio CC50/IC50,[4],48
CSc1cc(/C=C/c2ccc(O)cc2)nc(N)n1,Activity,Syrian golden hamster,Non-toxic
